Experimental data pooled from the literature.
pIC50: −log10 of the molar value. Converted amounts (≈) assume the structure as drawn.

With CN(C)c1ccc(C=Nn2c(-c3ccccc3)nc3ccc(Cl)cc3c2=O)cc1 the pIC50 was 4.20 (LLC-PK1; cell growth or viability, MTT; 72 h).
CC1(C)C[C@H]2[C@H]1CC[C@]1(C)CCC[C@@]2(NS(=O)(=O)c2ccc(OC(F)(F)F)cc2)C1 gave an inhibition of 75.9% (HT-29; cell growth or viability, CCK-8; 50 µM).
With O=c1c2cc(Cl)ccc2nc(-c2ccccc2)n1N=Cc1ccc(Cl)c(Cl)c1 the pIC50 was 3.47 (LLC-PK1; cell growth or viability, MTT; 72 h).
With CCS(=O)(=O)Oc1ccc(C=NNC(=O)CSc2nc3c(C)cccc3c(=O)n2-c2ccccc2)cc1 the inhibition zone was 2 mm (Klebsiella pneumoniae; microbial growth, well diffusion; 20 µg/mL).
CC(=O)NC[C@H]1CN(c2ccc(N3CCOCC3)c(F)c2)C(=O)O1 gave an MIC of 0.5 µg/mL (≈ 1.48 µM) (Streptococcus pneumoniae; microbial growth, agar dilution; ATCC49619).
CC1(C)C[C@H]2[C@H]1CC[C@]1(C)CCC[C@@]2(NS(=O)(=O)C(C)(C)C)C1 has an inhibition of 71.4% (HT-29; cell growth or viability, CCK-8; 50 µM).
CCS(=O)(=O)Oc1cc(C=NNC(=O)CSc2nc3c(C)cccc3c(=O)n2-c2ccccc2)ccc1OC gave an inhibition zone of 3 mm (Klebsiella pneumoniae; microbial growth, well diffusion; 20 µg/mL).
For CC1(C)C[C@H]2[C@H]1CC[C@]1(C)CCC[C@@]2(n2cc(C(=O)O)nn2)C1, the inhibition was 32.3% (HT-29; cell growth or viability, CCK-8; 50 µM).
The MIC of CC1(C)S[C@@H]2[C@H](NC(=O)[C@H](N)c3ccccc3)C(=O)N2[C@H]1C(=O)O is reported as 0.5 µg/mL (≈ 1.43 µM) (Streptococcus pneumoniae; microbial growth, agar dilution; ATCC49619).
With Nc1ccc(S(=O)(=O)Nc2ncccn2)cc1 the inhibition zone was 2 mm (Klebsiella pneumoniae; microbial growth, well diffusion; 20 µg/mL).
Cc1nc(Nc2ncc(C(=O)Nc3c(C)cccc3Cl)s2)cc(N2CC[C@H](O)C2)n1 has an inhibition of 56% (CA46; cell growth or viability, ATP luminescence; 10 µM, 72 h).
The MIC90 of CC1(C)S[C@@H]2[C@H](NC(=O)[C@H](N)c3ccc(O)cc3)C(=O)N2[C@H]1C(=O)O is reported as 3 µM (Vibrio vulnificus; microbial growth, broth dilution).
For CCS(=O)(=O)Oc1ccc(C=NNC(=O)CSc2nc3ccc(Cl)cc3c(=O)n2-c2ccccc2)cc1, the inhibition zone was 2 mm (Klebsiella pneumoniae; microbial growth, well diffusion; 20 µg/mL).
For CN[C@H](CC(C)C)C(=O)N[C@H]1C(=O)N[C@@H](CC(N)=O)C(=O)N[C@H]2C(=O)N[C@H]3C(=O)N[C@H](C(=O)N[C@H](C(=O)O)c4cc(O)cc(O)c4-c4cc3ccc4O)[C@H](O)c3ccc(c(Cl)c3)Oc3cc2cc(c3O[C@@H]2O[C@H](CO)[C@@H](O)[C@H](O)[C@H]2O[C@H]2C[C@](C)(N)[C@H](O)[C@H](C)O2)Oc2ccc(cc2Cl)[C@H]1O, the MIC90 was 1 µg/mL (Streptococcus pneumoniae; microbial growth; PRSP; clinical isolate).
With CC1(C)C[C@H]2[C@H]1CC[C@]1(C)CCC[C@@]2(n2cc(CNC(N)=O)nn2)C1 the inhibition was < 50% (HT-29; cell growth or viability, CCK-8; 10 µM).
With CS(=O)(=O)Oc1ccc(C=NNC(=O)CSc2nc3ccc(Cl)cc3c(=O)n2-c2ccccc2)cc1 the inhibition zone was 2 mm (Klebsiella pneumoniae; microbial growth, well diffusion; 20 µg/mL).
For C=C[C@]1(C)C[C@@H](OC(=O)CS[C@@H]2C[C@H]3CC[C@@H](C2)N3C)[C@]2(C)[C@H](C)CC[C@]3(CCC(=O)[C@H]32)[C@@H](C)[C@@H]1O, the MIC was 0.0312 µg/mL (≈ 0.0604 µM) (Streptococcus pneumoniae; microbial growth, agar dilution; ATCC49619).
Cc1cccc2c(=O)n(-c3ccccc3)c(SCC(=O)NN=Cc3ccc(OS(C)(=O)=O)cc3)nc12 has an inhibition zone of 3 mm (Klebsiella pneumoniae; microbial growth, well diffusion; 20 µg/mL).
O=c1c2cc(Cl)ccc2nc(-c2ccccc2)n1N=Cc1c(F)cccc1Cl has a pIC50 of 4.33 (LLC-PK1; cell growth or viability, MTT; 72 h).
COc1ccc(-c2cn([C@@]34CCC[C@@](C)(CC[C@@H]5[C@@H]3CC5(C)C)C4)nn2)cc1 has an inhibition of 44.8% (HT-29; cell growth or viability, CCK-8; 50 µM).
COc1cc(C=NNC(=O)CSc2nc3c(C)cccc3c(=O)n2-c2ccccc2)ccc1OS(C)(=O)=O has an inhibition zone of 3 mm (Klebsiella pneumoniae; microbial growth, well diffusion; 20 µg/mL).
The inhibition of CC1(C)C[C@H]2[C@H]1CC[C@]1(C)CCC[C@@]2(n2cc(C(=O)NC3CCNCC3)nn2)C1 is reported as 74.4% (HT-29; cell growth or viability, CCK-8; 50 µM).
For COc1c(N2C[C@@H]3CCCN[C@@H]3C2)c(F)cc2c(=O)c(C(=O)O)cn(C3CC3)c12, the MIC was 0.125 µg/mL (≈ 0.311 µM) (Streptococcus pneumoniae; microbial growth, agar dilution; ATCC49619).
CC1(C)C[C@H]2[C@H]1CC[C@]1(C)CCC[C@@]2(n2cc(C(=O)NCCN)nn2)C1 gave an inhibition of 78.3% (HT-29; cell growth or viability, CCK-8; 50 µM).
With COc1ccc(C=NNC(=O)CSc2nc3c(C)cccc3c(=O)n2-c2ccccc2)cc1OS(C)(=O)=O the inhibition zone was 2 mm (Klebsiella pneumoniae; microbial growth, well diffusion; 20 µg/mL).
CC1(C)C[C@H]2[C@H]1CC[C@]1(C)CCC[C@@]2(n2cc(CN3CCOCC3)nn2)C1 gave an inhibition of 45% (HT-29; cell growth or viability, CCK-8; 50 µM).
The MIC90 of CC[C@H]1OC(=O)[C@H](C)[C@@H](O[C@H]2C[C@@](C)(OC)[C@@H](O)[C@H](C)O2)[C@H](C)[C@@H](O[C@@H]2O[C@H](C)C[C@H](N(C)C)[C@H]2O)[C@](C)(O)C[C@@H](C)/C(=N\OCOCCOC)[C@H](C)[C@@H](O)[C@]1(C)O is reported as 4 µg/mL (Streptococcus pneumoniae; microbial growth; clinical isolate).
